In one experiment the test system is MV4:11 cells. In words: Proliferation assay. It counts as cell-based, human. As to conditions: Homo sapiens, MV4-11, 72 h, MV4:11, 3 days, mean with SEM. The method in brief:
(§1)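 CellTiter-Glo, 5,000 cells/well. Cells received 0.1% DMSO or at least five two-fold dilutions of test compound (top 50 μM, final DMSO 0.1%), in triplicate wells and ≥2 biological replicates, for 72 h at 37°C. Reagent was added after equilibration to RT, with 30 min dark incubation before luminescence. Signals were normalized to DMSO wells and GI50 obtained by curve fitting. Curve error bars are SEM.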

Experiment [1] deals with p53 and p21 protein levels in MV4:11 cells. In words: p53/p21 induction western blot. In kind it is cell-based, human. Conditions: MV4:11, 30 µM OICR-9429. The method in brief:
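Treatment lasted 24 h with test compound or its negative control, at 2 μM in MV4:11 and 3 μM in Molm13. Comparators were 2 μM Nutlin-3 or 0.1% DMSO. Four million cells were PBS-washed and lysed 10 min on ice in Kischkel buffer. p53 and p21 were detected by western blot, with histone H3 as loading control.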
Background: Immunoblotting shows a protein as a band on a membrane.

In experiment [2] the test system is ribosome protein gene expression in MV4:11 cells. In words: RT-qPCR quantification of RPG mRNA expression. It counts as cell-based, human. As to conditions: MV4:11, three days, 50 µM OICR-9429 (adjusted to relative GI50). An outline of the steps: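 Cells were lysed in Trizol and total RNA isolated on columns with DNase digestion. 1 μg RNA was reverse transcribed with MuLV reverse transcriptase in 20 μl, then diluted three-fold in nuclease-free water before qPCR.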

In another experiment the test system is Molm13 cells. In words: Proliferation assay. Conditions: Homo sapiens, MOLM-13, 72 h. It counts as cell-based. The method in brief: as §1
A further experiment has as its system HL60 cells. Nature of the experiment: Proliferation assay. Conditions: Homo sapiens, HL-60, 72 h. It counts as cell-based. An outline of the steps:
as §1

In the next experiment the test system is K562 cells. In words: Proliferation assay. Conditions: Homo sapiens, K562, 72 h. In kind it is cell-based. An outline of the steps: as §1
The subject of a further experiment is THP-1 cells. Nature of the experiment: Proliferation assay. In kind it is cell-based. Conditions: Homo sapiens, THP-1, 72 h. The method in brief:
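THP-1 cells were grown in RPMI-1640 with 0.05 mM 2-mercaptoethanol and 10% FBS. Cells were plated 5,000/well with ≥5 two-fold dilutions of test compound (top 50 μM, 0.1% DMSO final), in triplicate wells with ≥2 biological replicates.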

The test system of a further experiment is HEL cells. Nature of the experiment: Proliferation assay. In kind it is cell-based. Conditions: Homo sapiens, 72 h. An outline of the steps:
as §1

The test system of a further experiment is NOMO-1 cells. In words: Proliferation assay. It counts as cell-based. Conditions: Homo sapiens, NOMO-1, 72 h. The method in brief:
as §1

Another experiment concerns SET-2 cells. Nature of the experiment: Proliferation assay. As to conditions: Homo sapiens, SET-2, 72 h. In kind it is cell-based. The method in brief:
as §1

Another experiment relates to MONO-Mac-6 cells. In words: Proliferation assay. Conditions: Homo sapiens, MONO-MAC-6, 72 h. In kind it is cell-based. The method in brief:
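MONO-MAC-6 cells were maintained in RPMI with 10% FBS, non-essential amino acids and OPI supplement. CellTiter-Glo used 5,000 cells/well and ≥5 two-fold dilutions from 50 μM (0.1% DMSO final), in triplicate wells with ≥2 biological replicates, over 72 h at 37°C.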

In the next experiment the test system is GDM-1 cells. Nature of the experiment: Proliferation assay. It counts as cell-based. As to conditions: Homo sapiens, GDM-1, 72 h. An outline of the steps:
as §1

The next experiment has as its system MA93 cells. Nature of the experiment: Proliferation assay. In kind it is cell-based. Conditions: Homo sapiens, 72 h. The method in brief: (§2)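 CellTiter-Glo at 2,000 cells/well. MA93 Ras and MA93 FLT3/ITD were maintained in IMDM/20% FBS. Parental MA93 received IMDM/20% FBS plus 10 ng/mL human SCF, TPO, FLT3L, IL3 and IL6. Dosing used ≥5 two-fold dilutions from 50 μM top, 0.1% DMSO final, in triplicate wells with ≥2 biological replicates. Plates ran 72 h at 37°C, followed by 30 min reagent incubation at RT in the dark. GI50 came from DMSO-normalized luminescence.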

The subject of a further experiment is MA93 FLT3-ITD cells. Nature of the experiment: Proliferation assay. As to conditions: Homo sapiens, 72 h. In kind it is cell-based. The method in brief:
as §2

For the next experiment, the system named is MA93 Ras cells. Nature of the experiment: Proliferation assay. Conditions: Homo sapiens, MA9.3RAS, 72 h. It counts as cell-based. The method in brief:
as §2

Another experiment concerns RN2 cells. Nature of the experiment: Proliferation assay. It counts as cell-based, murine. As to conditions: Mus musculus, 72 h. The method in brief:
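Murine RN2 cells were seeded at 2,500/well and exposed to ≥5 two-fold dilutions (top 50 μM, 0.1% DMSO final) in triplicate wells, with ≥2 biological replicates, for 72 h. MTS reagent was added for 1.25 h at 37°C and absorbance read at 490 nm. Values were normalized to DMSO wells and GI50 fitted. Error bars are SEM.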

The test system of experiment [3] is gene expression in MV4:11 cells. Nature of the experiment: RNA-Seq. It counts as cell-based, human. Conditions: MV4:11, 2 μM, 3 days.
In experiment [4] the target is T1, WDR5 (Homo sapiens, UniProt P61964). Nature of the experiment: ChIP-Seq of WDR5. In kind it is cell-based. As to conditions: MV4:11, 2 μM, 4 h. An outline of the steps: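 MV4:11 cells at 10^6/ml were treated 4 h with 2 μM test compound, negative control or 0.1% DMSO. Cells were concentrated to 4 × 10^6/ml in PBS, fixed in 1% formaldehyde for 10 min at RT and quenched with 125 mM glycine. They were lysed in 1% SDS FA buffer. Sheared chromatin was diluted to 0.1% SDS and immunoprecipitated overnight at 4°C with anti-WDR5 (D9E1I or 429A) or IgG on BSA-blocked protein-A agarose. Peaks were compared by normalized average read counts.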

Experiment [5] relates to p53 turnover in MV4:11 cells. Nature of the experiment: Cycloheximide. It counts as cell-based, human. As to conditions: MV4:11, 2 μM, 24 h before CHX. The method in brief: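 Before the cycloheximide chase, MV4:11 cells were pretreated 24 h with 2 μM test compound, 2 μM Nutlin-3 as comparator, or DMSO only. p53 was then followed by immunoblot.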
Experiment [6] deals with T1, WDR5. Nature of the experiment: 10-mer-Thr-FAM peptide TR-FRET competition assay. In kind it is binding. Conditions: relative to C3. On the technique in general: In TR-FRET formats the signal depends on donor and acceptor labels being close together.
The subject of experiment [7] is gene body transcription in MV4:11 cells. In words: PRO-Seq. In kind it is cell-based, human. Conditions: MV4:11, 36 μM, 15, 30 or 60 min. An outline of the steps: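 30 million MV4:11 cells were harvested 15, 30 or 60 min after test compound; 0.1% DMSO for 60 min was the reference. Cells were swollen on ice, lysed with 0.1% Triton/10% glycerol and Dounce-homogenized. Nuclei were stored at −80°C in 40% glycerol freezing buffer (2 × 10^7 nuclei/100 μl) and used for nuclear run-on. Beads were washed in high/medium/low salt; RNA was TRIzol-extracted.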

Experiment [8] deals with T1, WDR5. In words: ChIP-PCR of WDR5 binding. In kind it is cell-based. Conditions: MV4:11, 36 μM, 4 h. The method in brief:
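MV4:11 cells were treated 4 h with 36 μM test compound, its negative control or DMSO. They were cross-linked in 0.75–1% formaldehyde for 10 min at RT and quenched with 125 mM glycine. Cells were lysed in SDS/Triton formaldehyde lysis buffer. Chromatin from 6 million cells was used per IP, with anti-WDR5 (D9E1I) or IgG, followed by low-salt, high-salt, LiCl and TE washes. Signal is % input, biological triplicate, SEM.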

Experiment [9] deals with T1, WDR5. In words: Subcellular fractionation, WDR5 western blot. In kind it is cell-based. Conditions: MV4:11, 36 μM, 4 h.

Broadly, the GI50 is the concentration at which growth is held to half of that of the control. A lower GI50 goes with greater sensitivity of the cells. As for `CN1CCN(c2ccc(-c3cccc(CN4CCOCC4)c3)cc2NC(=O)c2c[nH]c(=O)cc2C(F)(F)F)CC1` [OICR-9429, reference compound], the concentration for 50% growth inhibition (GI50) with MV4:11 cells was determined as 31 µM. In addition, the “p53 and p21 protein induction” value in experiment [1] was “induced both p53 and p21”. Further, the “transcription of RPGs” value in [2] is on record as “selectively inhibited the transcription of WDR5-bound RPGs”.
As for `Cc1nc(F)ccc1-c1cc(C(=O)NCc2ccc(Cl)c(Cl)c2)ccc1Cn1ccn(C)c1=N` [Compound C6nc, N-(3,4-dichlorobenzyl)-3-(6-fluoro-2-methylpyridin-3-yl)-4-((2-imino-3-methyl-2,3-dihydro-1H-imidazol-1-yl)methyl)benzamide], the 50% growth inhibitory concentration (GI50) in the experiment on MV4:11 cells was 42 ± 9.02 µM; with Molm13 cells it was over 50 µM; with HL60 cells, over 50 µM; in the experiment on K562 cells it was 31.7 ± 2.45 µM; in the experiment on THP-1 cells it was over 50 µM; with HEL cells, over 50 µM. Further, the GI50 was over 50 µM in the experiment on NOMO-1 cells; over 50 µM with SET-2 cells; over 50 µM in the experiment on MONO-Mac-6 cells; over 50 µM with GDM-1 cells; 30.3 ± 5.94 µM in the experiment on MA93 cells; 26.2 ± 4.75 µM in the experiment with MA93 FLT3-ITD cells. Moreover, the GI50 in the experiment with MA93 Ras cells and with RN2 cells was over 50 µM each time. The “effect on gene expression levels” value in [3] is listed as “no significant effect on gene expression levels”. Also, the “WDR5 binding events on chromatin” value on WDR5 [4] is listed as “little impact on WDR5 binding”.
With `COc1ccc(C2=N[C@@H](c3ccc(Cl)cc3)[C@@H](c3ccc(Cl)cc3)N2C(=O)N2CCNC(=O)C2)c(OC(C)C)c1` [nutlin-3, reference compound], in experiment [5], the “p53 turnover in CHX chase” value is “increased the stability of p53”.
As for `COc1cc(CNC(=O)c2cccc(CNC3=NCCN3)c2F)cc(OC)c1` [Compound C3nc, 3-(((4,5-dihydro-1H-imidazol-2-yl)amino)methyl)-N-(3,5-dimethoxybenzyl)-2-fluorobenzamide], the “binding to WDR5 of negative control” value on WDR5 [6] is recorded as “reduced affinity”. In addition, the GI50 with MV4:11 cells, in the experiment with Molm13 cells, in the experiment with HL60 cells, in the experiment on K562 cells, in the experiment on THP-1 cells and in the experiment with HEL cells was over 50 µM in each case. Moreover, the GI50 in the experiment on NOMO-1 cells, in the experiment on SET-2 cells, with MA93 cells, in the experiment on MA93 FLT3-ITD cells, with MA93 Ras cells and in the experiment with RN2 cells was over 50 µM in each case.
With `COc1cc(CNC(=O)c2ccc(F)c(CNC3=NCCN3)c2)cc(OC)c1` [Compound C3, 3-(((4,5-dihydro-1H-imidazol-2-yl)amino)methyl)-N-(3,5-dimethoxybenzyl)-4-fluorobenzamide], the GI50 in the experiment with HL60 cells, in the experiment with K562 cells, with THP-1 cells, in the experiment with HEL cells, in the experiment on NOMO-1 cells and in the experiment with SET-2 cells was over 50 µM in each case. Besides, the GI50 is 22.1 ± 3.6 µM in the experiment with MA93 cells, 21.2 ± 2.11 µM with MA93 FLT3-ITD cells, over 50 µM in the experiment with MA93 Ras cells and 8.65 ± 0.989 µM in the experiment on RN2 cells. Moreover, the increase in transcription entry in [7] is “no instances in which C3 promoted an increase in transcription”. Also, the “reduction in WDR5 binding at five loci” value at WDR5 [8] is reported as over 10 fold. Besides, at WDR5 [9], the “chromatin-bound WDR5 (P3 fraction)” value is “reduced the total amount of chromatin-bound WDR5”.

The values are drawn from publication PMC6448596 (Cell reports, 2019).
